Results from ChEMBL document CHEMBL4049449, “Discovery of a Novel Class of Survival Motor Neuron 2 Splicing Modifiers for the Treatment of Spinal Muscular Atrophy” (J Med Chem, 2017).
≈ marks a conversion by molar mass, not a printed value. Calls of active or inactive are those of the source. The rule behind the calls is not given here.

What was measured:
[1] = tested on: Salmonella typhimurium; assay: Genotoxicity in Salmonella typhimurium TA100 in presence of rat liver S9 fraction by Ames test; type: toxicity; settings: salmonella enterica subsp. enterica serovar typhimurium
In short: (§1)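 Ames plate incorporation: strains grown overnight at 37 °C in nutrient broth (TA102 with 0.3 μg/mL tetracycline). Compound at 20–2000 μg/plate in top agar with histidine/biotin, plus rat liver S9 mix (NADP, glucose 6-phosphate, KCl, MgCl2, pH 7.4 phosphate). Vogel–Bonner plates incubated 37 °C, 2 days; colonies counted by image analysis. Positive: dose-dependent ≥2-fold (TA1535, TA98) or ≥1.5-fold (TA97, TA100, TA102) rise over background.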

[2] = species: Homo sapiens; assay: Modulation of patient derived full length SMN2 pre mRNA splicing assessed as inclusion of exon 7
[3] = tested on: Salmonella typhimurium; assay: Genotoxicity in Salmonella typhimurium TA98 in presence of rat liver S9 fraction by Ames test; type: toxicity; settings: salmonella enterica subsp. enterica serovar typhimurium; in short: as §1
[4] = tested on: Salmonella typhimurium; assay: Genotoxicity in Salmonella typhimurium TA97 in presence of rat liver S9 fraction by Ames test; type: toxicity; settings: salmonella enterica subsp. enterica serovar typhimurium; in short: as §1
[5] = tested on: Salmonella typhimurium; assay: Genotoxicity in Salmonella typhimurium TA1535 in presence of rat liver S9 fraction by Ames test; type: toxicity; settings: salmonella enterica subsp. enterica serovar typhimurium; in short: as §1
[6] = tested on: Salmonella typhimurium; assay: Genotoxicity in Salmonella typhimurium TA102 in presence of rat liver S9 fraction by Ames test; type: toxicity; settings: salmonella enterica subsp. enterica serovar typhimurium; in short: as §1
[7] = species: Homo sapiens; assay: Modulation of patient derived full length SMN2 pre mRNA splicing assessed as restoration of functional SMN2 to protein level
[8] = Solubility of the compound in phosphate buffer solution at pH 6.5 by HPLC-UV analysis; type: physicochemical
In short: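 Lysa: duplicate samples from 10 mM DMSO stocks, DMSO evaporated, residue taken up in 0.05 M phosphate buffer pH 6.5, stirred 1 h, shaken 2 h, left overnight, filtered. Filtrate and its 1/10 dilution were read by direct UV or HPLC-UV against a four-point calibration; range 0–666 μg/mL for MW 500.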

[9] = tested on: Plasma; assay: Drug metabolism in rat plasma assessed as amide bond hydrolysis at 1 uM after 15 to 300 mins by LC-MS/MS analysis; type: ADME, cell-free
[10] = target: Cytochrome P450 3A4 (Homo sapiens, UniProt P08684); assay: Inhibition of CYP3A4 (unknown origin); type: ADME
Chain of Cytochrome P450 3A4 (P08684 whole entry): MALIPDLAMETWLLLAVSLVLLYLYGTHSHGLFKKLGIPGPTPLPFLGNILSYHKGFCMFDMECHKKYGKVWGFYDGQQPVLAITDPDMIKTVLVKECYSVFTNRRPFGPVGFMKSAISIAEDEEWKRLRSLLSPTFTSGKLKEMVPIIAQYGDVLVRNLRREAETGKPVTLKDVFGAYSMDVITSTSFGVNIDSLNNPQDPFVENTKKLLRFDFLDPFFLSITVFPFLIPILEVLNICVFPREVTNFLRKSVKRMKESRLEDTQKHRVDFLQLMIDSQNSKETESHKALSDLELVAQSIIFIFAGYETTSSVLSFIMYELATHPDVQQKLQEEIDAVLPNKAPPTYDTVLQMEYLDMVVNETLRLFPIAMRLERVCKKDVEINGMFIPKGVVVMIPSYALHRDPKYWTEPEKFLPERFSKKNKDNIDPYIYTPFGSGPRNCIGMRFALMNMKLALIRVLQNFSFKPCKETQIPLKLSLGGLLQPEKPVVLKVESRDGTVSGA

[11] = tested on: Plasma; assay: Drug metabolism in human plasma assessed as amide bond hydrolysis at 1 uM after 15 to 300 mins by LC-MS/MS analysis; type: ADME, cell-free
[12] = Permeability of the compound by PAMPA; type: physicochemical; settings: read-out: permeability
In short: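 Parallel artificial membrane permeability: phospholipid-coated filter plate sandwiched between donor compound/buffer and acceptor buffer. Donor concentration at start was compared with donor and acceptor concentrations at end time, giving Pe (10−6 cm/s); membrane retention was also determined.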

[13] = target: Cytochrome P450 2D6 (Homo sapiens, UniProt P10635); assay: Inhibition of CYP2D6 (unknown origin); type: ADME
Chain of Cytochrome P450 2D6 (P10635 whole entry): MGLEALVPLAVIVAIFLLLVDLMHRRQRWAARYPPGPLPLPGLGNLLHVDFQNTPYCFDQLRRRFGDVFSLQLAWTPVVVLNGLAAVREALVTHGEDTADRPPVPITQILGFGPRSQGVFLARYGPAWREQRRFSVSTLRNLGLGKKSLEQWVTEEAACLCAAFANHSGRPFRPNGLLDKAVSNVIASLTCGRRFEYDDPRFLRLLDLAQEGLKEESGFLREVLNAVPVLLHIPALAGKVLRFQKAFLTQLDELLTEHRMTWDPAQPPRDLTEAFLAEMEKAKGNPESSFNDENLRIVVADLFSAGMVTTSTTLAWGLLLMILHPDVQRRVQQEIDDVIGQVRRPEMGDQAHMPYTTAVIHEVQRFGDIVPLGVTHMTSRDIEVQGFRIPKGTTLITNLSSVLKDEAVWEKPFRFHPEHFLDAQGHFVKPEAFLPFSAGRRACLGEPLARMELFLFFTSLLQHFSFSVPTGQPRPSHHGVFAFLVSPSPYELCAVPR

[14] = Stability at various pH levels assessed as amide bond hydrolysis; type: physicochemical
[15] = Glutathione reactivity assessed as GSH adduct formation
[16] = tested on: Plasma; assay: Drug metabolism in mouse plasma assessed as amide bond hydrolysis at 1 uM after 15 to 300 mins by LC-MS/MS analysis; type: ADME, cell-free
[17] = target: Cytochrome P450 2C9 (Homo sapiens, UniProt P11712); assay: Inhibition of CYP2C9 (unknown origin); type: ADME
Chain of Cytochrome P450 2C9 (P11712 whole entry): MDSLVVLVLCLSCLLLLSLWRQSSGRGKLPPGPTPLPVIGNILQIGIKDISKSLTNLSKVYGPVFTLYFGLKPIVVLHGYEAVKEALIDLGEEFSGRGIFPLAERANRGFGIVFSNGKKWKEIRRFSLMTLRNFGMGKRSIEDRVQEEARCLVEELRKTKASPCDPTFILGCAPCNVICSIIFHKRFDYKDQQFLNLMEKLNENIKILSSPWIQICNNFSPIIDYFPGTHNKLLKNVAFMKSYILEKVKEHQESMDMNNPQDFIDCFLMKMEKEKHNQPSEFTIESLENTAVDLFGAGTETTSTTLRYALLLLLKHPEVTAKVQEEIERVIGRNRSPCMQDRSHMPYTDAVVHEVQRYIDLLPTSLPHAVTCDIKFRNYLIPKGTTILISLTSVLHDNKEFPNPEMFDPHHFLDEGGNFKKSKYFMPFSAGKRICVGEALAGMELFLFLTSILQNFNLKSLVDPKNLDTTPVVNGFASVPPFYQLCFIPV

[18] = target: hERG (KCNH2) (Homo sapiens, UniProt Q12809); assay: Inhibition of human ERG channel
Chain of hERG (KCNH2) (Q12809 whole entry): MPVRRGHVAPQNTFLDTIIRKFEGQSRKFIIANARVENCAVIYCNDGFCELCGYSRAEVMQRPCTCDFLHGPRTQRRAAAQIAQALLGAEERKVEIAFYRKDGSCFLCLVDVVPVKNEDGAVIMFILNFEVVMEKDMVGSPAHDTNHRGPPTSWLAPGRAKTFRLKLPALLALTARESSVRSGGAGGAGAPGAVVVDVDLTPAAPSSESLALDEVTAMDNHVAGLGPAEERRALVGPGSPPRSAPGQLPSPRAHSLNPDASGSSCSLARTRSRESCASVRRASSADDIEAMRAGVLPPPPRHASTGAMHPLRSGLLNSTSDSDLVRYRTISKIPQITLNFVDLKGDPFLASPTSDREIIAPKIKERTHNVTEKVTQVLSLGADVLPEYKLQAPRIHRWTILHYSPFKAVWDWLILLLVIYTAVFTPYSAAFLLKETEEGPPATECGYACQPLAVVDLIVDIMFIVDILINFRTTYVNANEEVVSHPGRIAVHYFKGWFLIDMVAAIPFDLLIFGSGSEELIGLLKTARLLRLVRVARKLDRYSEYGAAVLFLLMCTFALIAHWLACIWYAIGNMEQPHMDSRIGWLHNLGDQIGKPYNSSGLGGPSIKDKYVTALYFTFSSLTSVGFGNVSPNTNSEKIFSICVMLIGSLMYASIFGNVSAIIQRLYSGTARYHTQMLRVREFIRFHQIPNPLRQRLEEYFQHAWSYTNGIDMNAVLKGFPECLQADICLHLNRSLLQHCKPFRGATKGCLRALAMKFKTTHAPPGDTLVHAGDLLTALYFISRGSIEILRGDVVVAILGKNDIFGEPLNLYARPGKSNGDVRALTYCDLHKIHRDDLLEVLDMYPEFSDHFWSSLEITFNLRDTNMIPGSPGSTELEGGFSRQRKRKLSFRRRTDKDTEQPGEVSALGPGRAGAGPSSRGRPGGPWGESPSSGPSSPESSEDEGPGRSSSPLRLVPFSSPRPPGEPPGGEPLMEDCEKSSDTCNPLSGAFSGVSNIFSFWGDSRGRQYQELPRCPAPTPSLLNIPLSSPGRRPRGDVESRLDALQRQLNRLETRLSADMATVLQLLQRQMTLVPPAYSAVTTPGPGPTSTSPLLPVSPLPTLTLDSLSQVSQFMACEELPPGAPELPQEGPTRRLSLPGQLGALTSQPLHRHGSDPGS

[19] = Octanol-phosphate buffer partition co-efficient, log D of the compound at pH 7.4 after 24 hrs by shake flask method; type: physicochemical
In short: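 CAMDIS shake-flask variant: PVDF membranes impregnated with 1-octanol dipped in 25 mM phosphate buffer pH 7.4 containing compound, shaken 24 h at 23 °C. Two octanol/water ratios were run for hydrophilic or lipophilic compounds. Aqueous concentration was measured by LC/MS with and without octanol, and log D was calculated from the difference and the phase ratio.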

[20] = tested on: Mus musculus; assay: Induction of SMN protein levels in neonatal delta7 FVB mouse brain at 1 mg/kg, ip qd administered from postnatal day 3 to day 9 measured 1 hr post last dose by HTRF assay relative to control; type: functional
[21] = Total AUC in wild type FVB mouse plasma at 10 mg/kg, po qd for 10 days by LC-MS/MS analysis; type: ADME, organism-based; set-up: dose 10 mg/kg, route oral, time AUCmax
[22] = tested on: Mus musculus; assay: Induction of SMN protein levels in C/C-Allele SMA FVB mouse brain at 10 mg/kg, po qd for 10 days measured 1 hr post last dose by HTRF assay relative to control; type: functional
In short: (§2)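 Adult C/C-allele SMA mice dosed orally once daily for 10 days at 1, 3 or 10 mg/kg. SMN protein in brain and quadriceps was expressed as % increase over vehicle-treated animals.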

[23] = tested on: Mus musculus; assay: Induction of SMN protein levels in neonatal delta7 FVB mouse brain at 3 mg/kg, ip qd administered from postnatal day 3 to day 9 measured 1 hr post last dose by HTRF assay relative to control; type: functional
[24] = tested on: Mus musculus; assay: Induction of SMN protein levels in C/C-Allele SMA FVB mouse brain at 3 mg/kg, po qd for 10 days measured 1 hr post last dose by HTRF assay relative to control; type: functional; in short: as §2
[25] = tested on: Mus musculus; assay: Induction of SMN protein levels in C/C-Allele SMA FVB mouse brain at 1 mg/kg, po qd for 10 days measured 1 hr post last dose by HTRF assay relative to control; type: functional; in short: as §2
[26] = tested on: Mus musculus; assay: Induction of SMN protein levels in neonatal delta7 FVB mouse brain at 0.3 mg/kg, ip qd administered from postnatal day 3 to day 9 measured 1 hr post last dose by HTRF assay relative to control; type: functional
[27] = Total AUC in neonatal wild type FVB mouse plasma at 3 mg/kg, ip qd for 10 days by LC-MS/MS analysis; type: ADME, organism-based; set-up: dose 3 mg/kg, route intraperitoneal, time AUCmax
In short: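 Plasma AUC determined in a satellite group of neonatal (P10) wild-type mice dosed ip. Free AUC was calculated using the free fraction measured in serum from adult mice.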

SMILES | Activity [1] | EC1.5 [2] | Activity [3] | Activity [4] | Activity [5] | Activity [6] | EC1.5 [7] | further results
Cc1cn2cc(-c3cc4ccc(N5CCN(C)CC5)cc4c(=O)o3)nc2c(C)n1 | Toxic | 25 nM | Toxic | Toxic | Toxic | Toxic |  | 
Cc1nc2c(F)cc(NC(=O)c3ccc(N4CCNCC4)cc3F)cc2o1 | Non-Toxic | 39 nM | Non-Toxic | Non-Toxic | Non-Toxic | Non-Toxic | 116 nM | 
Cc1cn2cc(NC(=O)c3ccc(N4CCN(C)CC4)cc3)nc2c(C)n1 | Non-Toxic | 660 nM | Non-Toxic | Non-Toxic | Non-Toxic | Non-Toxic | 3950 nM | solubility [8]: 111 µg/mL (≈ 305 µM); Stability [9]: Stable; IC50 [10]: > 50 µM; Stability [11]: Stable; Papp [12]: 2.38 ×10⁻⁶ cm/s; IC50 [13]: > 50 µM; Stability [14]: Stable; Stability [15]: Stable; Stability [16]: Stable; IC50 [17]: > 50 µM; IC20 [18]: > 10 µM; logD at 24 h [19]: 2
CC[C@@H]1CN(c2ccc(C(=O)Nc3cn4cc(C)nc4cn3)c(F)c2)CCN1 |  | 29 nM |  |  |  |  | 158 nM | Activity [20]: 66%; AUC at 240 h [21]: 19000 ng·h/mL; Activity [22]: 217%; Activity [23]: 117%; Activity [24]: 45%; Activity [25]: 19%; Activity [26]: 0%; AUC at 240 h [27]: 3730 ng·h/mL
Cc1cn2nc(NC(=O)c3ccc(N4CCNC(C)C4)cc3F)nc2c(C)n1 (stereo unspecified) | Non-Toxic | inactive | Non-Toxic | Non-Toxic | Non-Toxic | Non-Toxic | inactive | 
Cc1cn2cc(NC(=O)c3ccc(N4CCNCC4)cc3F)ncc2n1 | Non-Toxic | 37 nM | Non-Toxic | Non-Toxic | Non-Toxic | Non-Toxic | 87 nM | 
